This experiment deals with Nuclear receptor subfamily 0 group B member 1 (Homo sapiens) (UniProt P51843). In words: DAX1 (NR0B1) inhibitors, reporter derepression, dose response, cell-based, luminescence, HEK293, powder samples, assay provider (AID 624302). The conditions noted are these: HEK293 GAL4-DAX1 repression, luciferase reporter luminescence; at 100 µM; active compounds read high. The method in brief: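 Test system: HEK293 with GAL4-DAX1 fusion and Gal4-tk-luc reporter; Measured by: luciferase luminescence; Controls: DMSO wells.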

We go through 29 molecules from PubChem BioAssay AID624302 (The Scripps Research Institute Molecular Screening Center, 2012).

The source made the active and inactive calls.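 How the source made its calls: active means relative luminescence ratio of 1.25 or more at any tested dose; inactive means ratio below 1.25 at every dose.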

Nuclear receptor subfamily 0 group B member 1 (Homo sapiens), sequence (P51843 207-470 limits assumed): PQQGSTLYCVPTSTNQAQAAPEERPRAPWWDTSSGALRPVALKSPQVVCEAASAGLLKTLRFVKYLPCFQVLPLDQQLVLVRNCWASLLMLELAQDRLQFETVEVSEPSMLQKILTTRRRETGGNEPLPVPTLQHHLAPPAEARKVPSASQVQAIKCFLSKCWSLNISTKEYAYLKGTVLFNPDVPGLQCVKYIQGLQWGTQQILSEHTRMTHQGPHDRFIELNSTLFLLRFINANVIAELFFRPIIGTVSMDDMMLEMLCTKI

With `O=C(Cc1cccs1)Nc1ccc2c(c1)OCO2`, the relative luminescence ratio was 0.62 (inactive).
Take `COc1ccc(OC)c(C(C)NC(=O)c2cccc(C)c2)c1` (centres undefined): the relative luminescence ratio was 0.23 (inactive).
As for `O=C(Nc1ccc2c(c1)OCO2)c1ccc2ccccc2c1`, the relative luminescence ratio is 0.02 (inactive).
With `COc1ccc(OC)c(C(C)NC(=O)c2ccccc2C)c1` (centres undefined), the relative luminescence ratio is 0.42 (inactive).
For `COc1ccc(OC)c(C(C)NC(=O)c2cccc3ccccc23)c1` (centres undefined) the value was 0.01 (inactive); for `COc1ccc(OC)c(C(C)NC(=O)c2cccc(F)c2)c1` (centres undefined), 0.63 (inactive); for `COc1ccc(OC)c(C(C)NC(=O)c2ccccc2F)c1` (centres undefined), 0.39 (inactive).
The value for `COc1ccc(OC)c(C(C)NC(=O)c2ccccc2Cl)c1` (centres undefined) was 0.39 (inactive); that for `COc1cccc(C(=O)Nc2ccc3c(c2)OCO3)c1` was 0.16 (inactive); that for `CN(C)c1cccc(C(=O)Nc2ccc3c(c2)OCCO3)c1` was 0.05 (inactive).
The value for `CSc1ccccc1C(=O)Nc1ccc2c(c1)OCCO2` was 0.51 (inactive).
Regarding `COc1cccc(C(=O)Nc2ccc3c(c2)OCCO3)c1`, the relative luminescence ratio is 0.02 (inactive).
The value for `Cc1occc1C(=O)Nc1ccc2c(c1)OCO2` was 0.21 (inactive).
The value for `Cn1c(=O)n(C)c2cc(C(=O)Nc3ccc4c(c3)OCO4)ccc21` was 1.77; that for `O=C(Nc1ccc2c(c1)OCO2)c1cccs1` was 0.38 (inactive).
For `COc1cccc(C(=O)NC(C)c2cc(OC)ccc2OC)c1` (centres undefined), the relative luminescence ratio was 0.3 (inactive).
On to `COc1ccc(OC)c(C(C)NC(=O)c2ccc(Cl)cc2)c1` (centres undefined), for which the relative luminescence ratio was 0.3 (inactive).
The value for `O=C(Nc1ccc2c(c1)OCCO2)c1ccc2ccccc2c1` was 0.02 (inactive).
On to `O=C(Nc1ccc2c(c1)OCO2)c1ccc(C2SCC(=O)N2Cc2ccco2)cc1` (centres undefined), for which the relative luminescence ratio is 0.01 (inactive).
For `COc1ccc(OC)c(C(C)NC(=O)c2ccccc2)c1` (centres undefined) the value was 0.46 (inactive).
The value for `Cn1c(=O)n(C)c2cc(C(=O)Nc3ccc4c(c3)OCCO4)ccc21` was 2.25.
Regarding `CSc1ccccc1C(=O)Nc1ccc2c(c1)OCO2`, the relative luminescence ratio was 0.41 (inactive).
For `COc1ccc(OC)c(C(C)NC(=O)c2ccc3c(c2)OCCO3)c1` (centres undefined) the value was 0.31 (inactive); for `COc1ccc(OC)c(C(C)NC(=O)c2ccc(C)cc2)c1` (centres undefined), 0.38 (inactive); for `COc1ccc(OC)c(C(C)NC(=O)c2ccc(C(C)(C)C)cc2)c1` (centres undefined), 0.1 (inactive).
Take `COc1ccc(OC)c(C(C)NC(=O)c2c(F)cccc2Cl)c1` (centres undefined): the relative luminescence ratio was 0.51 (inactive).
For `Cc1cc(C(=O)Nc2ccc3c(c2)OCO3)cs1` the value was 0.26 (inactive).
For `O=C(Nc1ccc2c(c1)OCO2)c1ccc(C2SCC(=O)N2Cc2ccccc2)cc1` (centres undefined) the value was 0.01 (inactive).
The value for `COc1ccc(OC)c(C(C)NC(=O)c2ccc(F)cc2)c1` (centres undefined) was 0.33 (inactive).
